Most compounds without a hit are left out; they make up all but 4.1% or so of the library.
MrgX1 PAM – positive allosteric modulators of MrgX1, primary screen, HEK293 cells, Fluo-4 calcium flux; Mas-related G-protein coupled receptor member X1 (Homo sapiens), Q96LB2; FDSS; stronger effect = higher value; B-score at 10 µM; hit rate 0.63% among 310,000;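 active = plate-corrected calcium response at least 3 library SD above typical, normal starting fluorescence, not activating the receptor alone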;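 note: compound read alongside a low EC10 to EC30 dose of BAM8-22 agonist; peak minus trough fluorescence over baseline measured at the second addition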
MrgX1 antagonist – antagonists of human MrgX1 receptor, primary screen, HEK293 cells, Fluo-4 calcium flux | Mas-related G-protein coupled receptor member X1 (Homo sapiens), Q96LB2 | BAM8-22 antagonism; stronger effect = lower value | B-score at 10 µM | hit rate 1.3% among 310,000 | AID 588676, 2011;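 active = calcium-response B-score plate-corrected more than 3 library SD below zero, starting fluorescence within 5 deviations, no agonist response on first addition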;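 note: peak minus trough fluorescence over baseline after final BAM8-22 challenge near maximal dose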
RGS4 act – RGS4 potentiators or activators, primary screen, cell-based, HEK293 M3R inducible RGS4, calcium flux. carbachol calcium flux Fluo4; stronger effect = lower value. B-score at 10 µM. hit rate 0.92% among 310,000. AID 463111, 2010;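 active = B-score of the integrated calcium signal more than 4 SD below the library mean, with starting fluorescence not abnormally high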;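 note: negative B-score means reduced calcium response which marks RGS4 activation or potentiation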
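Assay system: Inducible-RGS4 HEK293 cells carrying M3 receptor | Schedule: Compound preincubation 20 min at room temperature before agonist | Signal: Kinetic calcium fluorescence imaging with Fluo4-AM dye, 2 µM | Read-out basis: B score from integrated fluorescence ratio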
Kir21 block – inhibitors of mouse Kir2.1 inward-rectifier potassium channel; Inward rectifier potassium channel 2 (Mus musculus), P35561; hit rate 0.85% among 310,000; AID 1672, 2009; B-score at 10 µM; HEK293-Kir2.1, FluxOR thallium flux fluorescence; stronger effect = lower value;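 active = fluorescence ratio B-score at or below minus 3 SD of library scores, with starting-brightness B-score within 2 SD, cut at about -4.2 in these data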;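 note: channel flux triggered by added potassium and thallium sulfate stimulus; B-score of peak minus minimum fluorescence over baseline after thallium stimulus; more negative B-score means stronger Kir2.1 block with less thallium influx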
Target sequence (P35561 whole entry, looked up): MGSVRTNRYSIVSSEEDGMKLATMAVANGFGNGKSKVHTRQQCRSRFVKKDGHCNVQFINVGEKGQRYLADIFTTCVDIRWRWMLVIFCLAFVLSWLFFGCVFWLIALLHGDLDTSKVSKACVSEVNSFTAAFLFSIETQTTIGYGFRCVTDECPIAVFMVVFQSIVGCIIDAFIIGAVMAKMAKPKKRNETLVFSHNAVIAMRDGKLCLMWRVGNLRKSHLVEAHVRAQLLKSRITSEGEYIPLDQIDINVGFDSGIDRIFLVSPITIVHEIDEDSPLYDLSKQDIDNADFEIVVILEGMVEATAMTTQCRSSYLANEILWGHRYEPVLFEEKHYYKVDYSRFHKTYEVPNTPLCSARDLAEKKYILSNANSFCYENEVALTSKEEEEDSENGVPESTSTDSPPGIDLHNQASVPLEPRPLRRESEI
RGS4 block – RGS4 inhibitors, primary screen, cell-based, HEK293 M3R inducible RGS4, calcium flux. Regulator of G-protein signaling 4 (Homo sapiens), P49798. Fluo-4 calcium flux; stronger effect = higher value; triggered by carbachol at its EC20. B-score at 10 µM. hit rate 0.45% among 310,000;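 active = B-score, a plate-corrected calcium signal, over three deviations above library mean, with baseline fluorescence within five deviations of library mean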;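 note: RGS4 expression induced by doxycycline in cells with stable M3 receptor; B-score is computed from the integrated fluorescence ratio over baseline after carbachol; higher B-score means a larger calcium signal and so more RGS4 inhibition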
Target sequence (P49798 whole entry, looked up): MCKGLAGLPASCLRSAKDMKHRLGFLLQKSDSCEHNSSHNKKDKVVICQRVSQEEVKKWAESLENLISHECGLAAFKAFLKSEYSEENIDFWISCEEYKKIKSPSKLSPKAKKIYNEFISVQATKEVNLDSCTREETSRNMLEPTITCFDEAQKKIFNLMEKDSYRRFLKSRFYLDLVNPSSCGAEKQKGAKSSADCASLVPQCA
MrgX1 agonist – agonists of human MrgX1 receptor, primary screen, HEK293 cells, Fluo-4 calcium flux; hit rate 0.44% among 310,000; Mas-related G-protein coupled receptor member X1 (Homo sapiens), Q96LB2; Fluo-4 calcium fluorescence, agonist mode; stronger effect = higher value; AID 588627, 2011; B-score at 10 µM;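 active = calcium response B-score plate-corrected fluorescence ratio at least 3 library SD, with starting fluorescence B-score inside 5 SD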
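Material: HEK293 cells stably expressing human MrgX1 receptor | Quantity: 15,000 cells per well | Times: Cells plated overnight, dye loaded 0.5 h 37 °C, 0.5 h room temperature | Measured by: Kinetic Fluo-4 NW fluorescence of intracellular calcium | Control set: Positive and negative controls per plate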
RGS4 activ val – reduced carbachol calcium response, RGS4-induced M3R cells, confirmation, RGS4 activator project, cell-based, HEK293 M3R/RGS4 inducible, calcium flux, duplicate; shares compounds with RGS4 act; carbachol calcium flux Fluo4; inhibition, % at 10 µM; hit rate 89% among 1,100;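 active = inhibition above 3 SD of the buffer control wells, cut at about 41% in these data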;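 note: signal is the integrated peak-minus-minimum Fluo4 fluorescence over baseline ratio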
RGS4 act ctr – RGS4 activator counter-screen hit in non-induced cells; shares compounds with RGS4 act; AID 602283; hit rate 82% among 1,100; inhibition, % at 10 µM; HEK293 M3R non-induced RGS4, Fluo4 calcium flux; after carbachol challenge at its EC90;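 active = inhibition exceeding 3 SD of buffer-only control wells, cut at about 26% in these data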;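 note: percent drop in integrated peak-minus-baseline over baseline Fluo4 ratio after carbachol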
An asterisk follows results filed as active; i = inactive; . = not tested or not shown.

SMILES | MrgX1 PAM | MrgX1 antagonist | RGS4 act | Kir21 block | RGS4 block | MrgX1 agonist | RGS4 activ val | RGS4 act ctr
CC(C)(C)c1cc(CSC(=S)NC2CCS(=O)(=O)C2)c(Br)c(C(C)(C)C)c1 (stereo unspecified) | i | i | i | 1.7 | i | i | . | .
CN1CCN(C(=O)c2cc(=O)c3cc(Cl)ccc3o2)CC1 | i | i | i | 1.1 | i | i | . | .
O=C(CSc1nnc(-c2ccc(Br)cc2)o1)N1CCN(C(=O)c2ccco2)CC1 | i | i | i | 0.01 | i | i | . | .
Cc1cc(N2CCCCC2)n2ncc(-c3ccccc3)c2n1 | i | i | -8.1* | -0.91 | i | i | 94* | 87*
COc1cccc(CNC23CC4CC(CC(C4)C2)C3)c1OCc1ccccc1 | i | i | i | -3.8 | i | i | . | .
CCC(=O)Nc1nonc1-c1nc2ccccc2n1N(C(=O)CC)C(=O)CC | i | i | -8.6* | -0.33 | i | i | 0 | 0
Cc1nn(Cc2ccc(C(=O)Nc3ccc(C(=O)OC(C)C)cc3)o2)c(C)c1Cl | i | i | -9.6* | -0.47 | i | i | 92* | 79*
CCN1CCN(c2ncnc3scc(-c4ccc(C)c(C)c4)c23)CC1 | i | i | -9.2* | -3.3 | i | i | 92* | 87*
Cc1ccc(OCC(=O)Nc2ccc(CN3CCCCC3)cc2)c(C)c1 | i | i | -9.9* | -1.1 | i | i | 66* | 84*
COc1ccccc1C(=O)Nc1nnc(S(=O)(=O)N(C)Cc2ccccc2)s1 | i | i | -8.9* | 1.6 | i | i | 89* | 52*
CN1CCCN(C(=O)c2cccc3ccccc23)CC1 | i | i | i | -0.36 | i | i | . | .
O=C1c2oc3ccccc3c(=O)c2C(c2cccc(O)c2)N1CCCN1CCOCC1 (stereo unspecified) | i | i | -8.9* | 0.1 | i | i | 85* | 37*
CCc1ccc(OCCNC(=O)c2ccccc2SCc2ccccc2)cc1 | i | i | -11* | 1.3 | i | i | 94* | 80*
CC(C)(C)c1ccccc1OCC(=O)Nc1ccccc1C(=O)NCc1cccnc1 | i | i | -11* | -6* | i | i | 88* | 59*
CCOC(=O)c1sc(=S)n(CC)c1NC(=O)CC | i | i | i | 1.1 | i | i | . | .
COc1[nH]c(/N=C/c2ccccc2)c(C#N)c1C#N | i | i | -8.4* | -1.8 | i | i | 0 | 0
COC(=O)c1ccccc1NC(=O)CN1CCC(NC(=O)c2ccc(C)cc2)CC1 | i | i | i | -1.7 | i | i | . | .
CCOC(=O)N1CCN(C(=O)N2CCOCC2)CC1 | i | i | i | 1.7 | i | i | . | .
CC(C)OCCCN(C)C1CCN(S(=O)(=O)c2ccc(-c3cc(C(F)(F)F)no3)s2)CC1 | i | i | -7.7* | 0.52 | i | i | 49* | 84*
Fc1ccc(CN2CCN(c3ncnc4scc(-c5ccc(F)cc5)c34)CC2)cc1 | i | i | i | 0.03 | i | i | . | .
S=c1[nH]nc(-c2ccco2)n1Cc1ccccc1 | i | i | . | . | . | i | . | .
O=C1CCCc2nc(N3CCN(C(=O)c4ccco4)CC3)ncc21 | i | i | i | 0.69 | i | i | . | .
CCOc1ccc2nc(N3C(=O)/C(=C/c4ccccc4)NC3=S)sc2c1 | i | i | i | 1.2 | i | i | . | .
COc1ccccc1C(CNC(=O)C(C)(C)Oc1ccc(Cl)cc1)N1CCCC1 (stereo unspecified) | i | i | -8.8* | -2.6 | i | i | 90* | 26*
CCCn1c(=N)n(CC(O)c2ccco2)c2ccccc21 (stereo unspecified) | i | i | i | -0.17 | i | i | . | .
SMILES | MrgX1 PAM | MrgX1 antagonist | RGS4 act | Kir21 block | RGS4 block | MrgX1 agonist | RGS4 activ val | RGS4 act ctr
CC(CN1CCCCC1)OC(=O)c1ccc2c(c1)OCCO2 (stereo unspecified) | i | i | -11* | -1.7 | i | i | 68* | 33*
COc1ccc(-c2csc3ncnc(N4CCN(c5ccccc5O)CC4)c23)cc1 | i | i | -9.3* | 2.8 | i | i | 0 | 0
COc1cccc(-c2nc(N3CCCCC3)c3ccccc3n2)c1O | i | i | -8.8* | 0.68 | i | i | 92* | 91*
Cc1ccc2nc3c(nc2c1)-c1ccccc1C3=O | i | i | i | 1.4 | i | i | . | .
CN(C)CCNC(C(=O)Nc1cc(Cl)cc(Cl)c1)c1ccccc1 (stereo unspecified) | i | i | -9.7* | -1.1 | i | i | 91* | 49*
CCNc1nc(NC(C)(C)C)nc(N2CCCCC2)n1 | i | i | -7.9* | -1.2 | i | i | 94* | 93*
Cc1cc(C)cc(OCC(=O)N2Cc3ccccc3CC2C(=O)O)c1 (stereo unspecified) | i | i | i | -0.72 | i | i | . | .
OC1(C#CCCN2CCCCC2)c2ccccc2-c2ccccc21 | i | i | -8.7* | 0.06 | i | i | 92* | 60*
O=C(NCc1ccncc1)c1ccccc1Nc1ccc(SC(F)F)cc1 | i | i | -8.9* | -0.53 | i | i | 92* | 85*
O=C(Nc1cccc(-c2nc3ccccc3s2)c1)c1cccs1 | i | i | -8.1* | 1 | i | i | 92* | 67*
CCN1CCN(C(=O)c2ccc3nc(-c4ccccc4)c(-c4ccccc4)nc3c2)CC1 | i | i | -9.4* | 0.03 | i | i | 73* | 84*
CCN1CCN(C(=O)C2CCN(Cc3nc(-c4cccc(Cl)c4)oc3C)CC2)CC1 | i | i | i | 1 | i | i | . | .
COc1cc(CN2CCN(C(c3ccccc3)c3ccccc3)CC2)cc(OC)c1OC | i | i | -8.9* | 2.1 | i | i | 86* | 30*
